The term IC50 denotes the point on the concentration scale where inhibition reaches its midpoint. In general, Kp refers to the ratio of the level in a tissue or fluid to that in plasma or blood. One may read the ED50 as the dose at which the effect has come halfway, by size or by number of responders. By Papp is commonly meant a coefficient for how fast a substance crosses the barrier. The solubility is how much of the substance goes into solution per volume. High values mean a readily soluble substance, low ones a poorly soluble substance. As a reminder, the half-life is the time needed for the level to fall by half in the phase considered. A higher half-life goes with slow loss. What is called bioavailability is the share of a dose that reaches the circulation, judged against a reference dose that is usually intravenous.

These results are taken from ChEMBL document CHEMBL1144162, “Tetrahydropyridine-4-carboxamides as novel, potent transient receptor potential vanilloid 1 (TRPV1) antagonists” (Bioorg Med Chem, 2008).

Data set [1] deals with T1, Transient receptor potential cation channel subfamily V member 1 (Homo sapiens, UniProt Q8NER1). The experiment in a line: Antagonist activity at human recombinant TRPV1 expressed in human 1321N1 cells assessed as inhibition of capsaicin-induced calcium influx by FLIPR assay. Format: functional, cell-based. The method in brief: (§1)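 Ca2+ influx in 1321N1 cells stably expressing recombinant human or rat TRPV1, grown to confluency, loaded with fluo-4 AM (2 µM in D-PBS) 1–2 h at 23 °C, washed. Compound (11-point half-log range, D-PBS) added at 10 s, capsaicin 3 min later. FLIPR fluorescence read over 240 s; peak increase minus baseline as % of 0.05 µM capsaicin control; four-parameter logistic fit for IC50; mean of ≥2 experiments in triplicate.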
T1 sequence (Q8NER1 whole entry): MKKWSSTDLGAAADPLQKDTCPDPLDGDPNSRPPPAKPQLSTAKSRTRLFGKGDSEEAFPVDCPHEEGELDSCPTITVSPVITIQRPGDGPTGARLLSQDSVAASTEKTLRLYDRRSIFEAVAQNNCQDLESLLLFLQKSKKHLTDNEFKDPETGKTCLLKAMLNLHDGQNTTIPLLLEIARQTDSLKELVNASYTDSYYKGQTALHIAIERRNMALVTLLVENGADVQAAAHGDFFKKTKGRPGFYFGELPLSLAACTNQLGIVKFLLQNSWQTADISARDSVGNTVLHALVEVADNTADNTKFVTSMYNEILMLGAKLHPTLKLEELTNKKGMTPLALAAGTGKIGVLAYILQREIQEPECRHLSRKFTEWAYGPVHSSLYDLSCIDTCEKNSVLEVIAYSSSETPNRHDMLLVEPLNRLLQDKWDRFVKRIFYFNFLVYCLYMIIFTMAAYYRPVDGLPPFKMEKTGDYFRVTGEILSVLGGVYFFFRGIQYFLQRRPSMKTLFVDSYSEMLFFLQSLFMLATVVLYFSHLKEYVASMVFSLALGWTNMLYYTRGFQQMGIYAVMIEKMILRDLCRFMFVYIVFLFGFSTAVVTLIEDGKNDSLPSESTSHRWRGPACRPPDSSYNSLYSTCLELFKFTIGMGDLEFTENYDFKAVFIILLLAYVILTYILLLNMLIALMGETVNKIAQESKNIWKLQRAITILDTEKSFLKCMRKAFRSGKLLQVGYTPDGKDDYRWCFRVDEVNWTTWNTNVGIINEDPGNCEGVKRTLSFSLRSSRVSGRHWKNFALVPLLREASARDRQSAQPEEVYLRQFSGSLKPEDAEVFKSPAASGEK

Data set [2] is described as follows: Ratio of drug level in brain to plasma in po dosed Sprague-Dawley rat. Type of data set: ADME, organism-based. The method, boiled down: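 Male Sprague–Dawley rats (200–320 g), group-housed with free food and water, fasted 16 h before oral dosing. Compound given po in 10% ethanol, 20% polysorbate-80 and 70% PEG-400. Drug concentrations in brain and plasma were expressed as a [brain]:[plasma] ratio.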

Data set [3] has as its system Rattus norvegicus. The experiment in a line: Analgesic activity against complete Freund's adjuvant-induced thermal hyperalgesia in po dosed Sprague-Dawley rat assessed as paw withdrawal latency. Format: functional. The method, boiled down:
(§2)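 Male Sprague–Dawley rats (200–320 g), food withdrawn 16 h before oral dosing. Right hindpaw injected with 150 µL of 50% CFA in saline. Thermal hyperalgesia measured 48 h later as radiant-heat paw withdrawal on a 30 °C glass surface after 30 min habituation. Vehicle: 10% ethanol, 20% polysorbate-80, 70% PEG-400. Single-dose testing used 30 µmol/kg po, n = 6/group, versus vehicle.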

Data set [4] relates to Rattus norvegicus. The experiment in a line: Antinociceptive activity against hyperalgesia in po dosed rat Chung neuropathic pain model. Type of data set: functional.
The target of data set [5] is Transient receptor potential cation channel subfamily V member 1 (Rattus norvegicus, UniProt O35433). The data set is described as follows: Antagonist activity at rat TRPV1 expressed in human 1321N1 cells assessed as inhibition of capsaicin-induced calcium influx by FLIPR assay. Format: functional, cell-based. The method, boiled down: as §1
Sequence of Transient receptor potential cation channel subfamily V member 1 (Rattus norvegicus, UniProt O35433) (O35433 whole entry): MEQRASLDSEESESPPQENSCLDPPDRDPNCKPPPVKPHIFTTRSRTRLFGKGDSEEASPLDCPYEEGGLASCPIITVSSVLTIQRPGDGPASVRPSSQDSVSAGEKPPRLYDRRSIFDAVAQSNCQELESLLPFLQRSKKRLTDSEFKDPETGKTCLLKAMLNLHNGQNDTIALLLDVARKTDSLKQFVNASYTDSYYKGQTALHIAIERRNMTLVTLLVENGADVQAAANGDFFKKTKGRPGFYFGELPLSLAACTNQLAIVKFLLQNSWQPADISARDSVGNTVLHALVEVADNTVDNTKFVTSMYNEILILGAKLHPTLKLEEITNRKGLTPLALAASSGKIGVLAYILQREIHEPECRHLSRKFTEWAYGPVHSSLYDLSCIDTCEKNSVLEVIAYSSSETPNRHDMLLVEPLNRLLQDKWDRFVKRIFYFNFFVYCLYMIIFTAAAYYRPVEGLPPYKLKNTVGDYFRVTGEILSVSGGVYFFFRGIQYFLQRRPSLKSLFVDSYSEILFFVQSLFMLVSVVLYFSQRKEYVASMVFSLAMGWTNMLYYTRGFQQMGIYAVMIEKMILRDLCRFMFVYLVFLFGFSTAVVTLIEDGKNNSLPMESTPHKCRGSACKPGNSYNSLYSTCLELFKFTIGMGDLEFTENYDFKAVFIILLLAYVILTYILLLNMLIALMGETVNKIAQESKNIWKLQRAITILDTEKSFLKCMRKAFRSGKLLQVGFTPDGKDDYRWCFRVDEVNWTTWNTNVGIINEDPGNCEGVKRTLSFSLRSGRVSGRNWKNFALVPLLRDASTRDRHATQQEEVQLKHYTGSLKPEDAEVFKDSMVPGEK
Data set [6] addresses T1, Transient receptor potential cation channel subfamily V member 1. The experiment in a line: Antagonist activity at human recombinant TRPV1 expressed in human 1321N1 cells assessed as inhibition of N-arachidonoyl-dopamine-induced calcium influx by FLIPR assay. Format: functional, cell-based. The method in brief:
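FLIPR fluo-4 Ca2+ influx in 1321N1 cells stably expressing human TRPV1, with 3 µM NADA as the stimulus. Compound is added before agonist challenge. Peak fluorescence increase over baseline is fit to a four-parameter logistic curve to give IC50.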

Data set [7] in a line: Apparent permeability across human Caco-2 cell membrane. Format: ADME, cell-based.
The target of data set [8] is T1, Transient receptor potential cation channel subfamily V member 1. The experiment in a line: Antagonist activity at human recombinant TRPV1 expressed in human 1321N1 cells assessed as inhibition of pH 5.5-induced calcium influx by FLIPR assay. Type of data set: functional, cell-based. The method, boiled down: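 Fluo-4 FLIPR Ca2+ assay in 1321N1 cells stably expressing human TRPV1, stimulated by low pH (pH 5.5) after compound preincubation. Peak fluorescence rise minus baseline is fit by a four-parameter logistic equation to give IC50.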

For data set [9], the species on record is Rattus norvegicus. The data set is described as follows: Analgesic activity against gamma carrageenan-induced thermal hyperalgesia in Sprague-Dawley rat. Format: functional. The method in brief:
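Male Sprague–Dawley rats (200–320 g) received 100 µL of 1% carrageenan in saline into the right hindpaw plantar surface. Thermal hyperalgesia was tested 2 h later by radiant heat to the plantar surface in Plexiglass cubicles on a 30 °C glass floor, after 30 min habituation.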

Data set [10] can be described thus: Aqueous solubility of the compound. Format: physicochemical. Conditions: buffer.
The subject of data set [11] is Rattus norvegicus. The data set is described as follows: Analgesic activity against complete Freund's adjuvant-induced thermal hyperalgesia in Sprague-Dawley rat assessed as paw withdrawal latency at 30 umol/kg, po. Format: functional. The method in brief: as §2
Data set [12] deals with Rattus norvegicus. The experiment in a line: Analgesic activity against complete Freund's adjuvant-induced mechanical allodynia in po dosed Sprague-Dawley rat. Type of data set: functional.
The species named for data set [13] is Rattus norvegicus. The data set is described as follows: Nocifensive activity against capsaicin-induced neuropathic pain in rat. Type of data set: functional.
Data set [14] is filed under the species Rattus norvegicus. The data set is described as follows: Analgesic activity against skin incision-induced acute thermal hyperalgesia in Sprague-Dawley rat. Type of data set: functional. The method in brief:
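Under halothane (2–3%) anesthesia, a left hind paw plantar incision was made aseptically in male Sprague–Dawley rats. Rats recovered 2 h before thermal hyperalgesia testing.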

The species entered for data set [15] is Rattus norvegicus. The experiment in a line: Analgesic activity against capsaicin-induced secondary mechanical allodynia in rat. Type of data set: functional.
A short description of data set [16]: Plasma concentration in po dosed Sprague-Dawley rat after 1 hr. Type of data set: ADME, organism-based.
The species entered for data set [17] is Rattus norvegicus. The experiment in a line: Analgesic activity against monosodium iodoacetate-induced osteoarthritis in rat. Format: functional.
Data set [18] can be described thus: Solubility in PEG-400. Format: physicochemical. The method, boiled down:
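Solubility was measured in PEG-400 as an organic vehicle.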

The target in data set [19] is Voltage-gated inwardly rectifying potassium channel KCNH2 (Homo sapiens, UniProt Q12809). The experiment in a line: Inhibition of human ERG.
Sequence of Voltage-gated inwardly rectifying potassium channel KCNH2 (Q12809 whole entry): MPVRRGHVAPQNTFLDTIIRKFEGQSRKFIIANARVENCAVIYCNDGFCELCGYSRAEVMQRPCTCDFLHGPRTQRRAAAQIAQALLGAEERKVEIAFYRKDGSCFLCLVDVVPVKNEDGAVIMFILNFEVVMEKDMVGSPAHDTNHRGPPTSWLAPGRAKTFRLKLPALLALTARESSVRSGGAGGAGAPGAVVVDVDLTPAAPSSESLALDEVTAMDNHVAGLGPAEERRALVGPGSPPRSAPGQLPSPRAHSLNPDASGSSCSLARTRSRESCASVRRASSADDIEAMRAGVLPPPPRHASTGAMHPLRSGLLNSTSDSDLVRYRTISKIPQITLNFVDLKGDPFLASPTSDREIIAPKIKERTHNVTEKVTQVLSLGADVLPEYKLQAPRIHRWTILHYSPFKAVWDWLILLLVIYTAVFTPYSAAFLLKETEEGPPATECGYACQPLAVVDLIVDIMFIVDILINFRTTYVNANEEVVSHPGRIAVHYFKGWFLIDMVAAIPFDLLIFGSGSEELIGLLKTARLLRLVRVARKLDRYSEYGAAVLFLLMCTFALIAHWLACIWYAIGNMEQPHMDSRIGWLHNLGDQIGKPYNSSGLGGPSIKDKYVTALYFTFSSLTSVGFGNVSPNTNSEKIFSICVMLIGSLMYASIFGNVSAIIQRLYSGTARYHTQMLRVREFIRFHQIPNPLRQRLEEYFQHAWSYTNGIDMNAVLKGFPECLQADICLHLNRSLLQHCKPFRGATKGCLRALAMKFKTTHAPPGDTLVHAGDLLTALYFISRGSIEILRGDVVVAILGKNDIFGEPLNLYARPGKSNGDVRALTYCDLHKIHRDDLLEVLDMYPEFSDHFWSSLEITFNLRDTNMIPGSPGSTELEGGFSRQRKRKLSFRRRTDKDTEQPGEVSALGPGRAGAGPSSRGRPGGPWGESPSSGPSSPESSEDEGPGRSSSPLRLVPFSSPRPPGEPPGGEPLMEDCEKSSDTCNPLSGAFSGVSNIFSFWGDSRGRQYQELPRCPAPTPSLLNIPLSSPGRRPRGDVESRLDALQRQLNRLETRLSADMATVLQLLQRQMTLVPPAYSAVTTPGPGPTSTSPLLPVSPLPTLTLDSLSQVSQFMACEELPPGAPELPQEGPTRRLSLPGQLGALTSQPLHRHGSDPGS
A short description of data set [20]: Half-life in po dosed Sprague-Dawley rat. Type of data set: ADME, organism-based. Conditions: in vivo.
The nature of data set [21]: Oral bioavailability in Sprague-Dawley rat. Type of data set: ADME, organism-based. To be noted: in vivo.

Values after ≈ are worked out from the molar mass of the structure shown.

`CC(C)(C)c1ccc(NC(=O)c2ccc(-c3ccccn3)cc2)cc1`: the IC50 in data set [1] was found to be 0.042 µM.

As for `CC(C)(C)c1ccc(NC(=O)N2CCN(c3ncccc3Cl)CC2)cc1`, the Kp in data set [2] amounted to 5. The ED50 with Rattus norvegicus [3] and with Rattus norvegicus [4] was 8 µmol/kg throughout.

Take `O=C(Nc1ccc(S(=O)(=O)C(F)(F)F)cc1)C1=CCN(c2ncccc2C(F)(F)F)CC1`: the IC50 in data set [5] was determined as 0.017 µM; in [1], 0.024 µM; in data set [6] it was 0.0202 µM; in data set [8], 0.014 µM. Besides, the Papp in data set [7] came to 28.5 ×10⁻⁶ cm/s. The Kp in data set [2] stood at 1.5. In addition, the ED50 in the data set on Rattus norvegicus [3] is 12 µmol/kg; in the data set listed under Rattus norvegicus [9], 25 µmol/kg; in the data set on Rattus norvegicus [12] it was 76 µmol/kg; in the data set with Rattus norvegicus [4] it was above 300 µmol/kg; in the data set listed under Rattus norvegicus [13] it was 10 µmol/kg; in the data set listed under Rattus norvegicus [14], 20 µmol/kg. The ED50 in the data set listed under Rattus norvegicus [15] stood at 40 µmol/kg; in the data set filed under Rattus norvegicus [17] it was 8 µmol/kg. Further, the figures for the solubility in [10] and in data set [18] were 0.033 µg/mL (≈ 6.88e-05 mM) and above 100 mg/mL, respectively. Further, the Efficacy with Rattus norvegicus [11] is 58%. In data set [16], this compound showed a concentration at 1 h of 200 ng/mL.

Consider `CC(C)(C)c1ccc(NC(=O)C2=CCN(c3ncccc3Cl)CC2)cc1`, for which the IC50 in data set [1] was 0.01 µM.

On to `COc1cccc(NC(=O)c2ccc(-c3ccccc3)cc2)c1`, for which the IC50 in data set [1] amounted to 0.147 µM.

Take `O=C(Nc1ccc(Cl)c(F)c1)C1=CCN(c2ncccc2Cl)CC1`: the half-maximal inhibitory concentration (IC50) in data set [1] was 0.078 µM.

Consider `O=C(Nc1ccc(Cl)cc1)C1=CCN(c2ncccc2Cl)CC1`, for which the outcome in data set [19] was Active. Besides, the IC50 in data set [1] was determined as 0.033 µM. In data set [20], this compound had a half-life of 1.7 h. The compound further had a bioavailability in data set [21] of 16%.

For the compound `CC(C)(C)c1ccc(NC(=O)C2=CCN(c3ccccc3F)CC2)cc1`, the IC50 in [1] stood at 0.265 µM.

With `O=C(Nc1ccc(Cl)cc1)C1=CCN(c2ncccc2C(F)(F)F)CC1`, the IC50 in data set [1] was found to be 0.019 µM. Further, the Efficacy with Rattus norvegicus [11] is listed as 40%.

For the compound `O=C(Nc1ccc(S(=O)(=O)C(F)(F)F)cc1)C1=CCN(c2ncccc2F)CC1`, the IC50 in data set [1] came out at 0.067 µM. In addition, the Efficacy with Rattus norvegicus [11] is listed as 51%. In data set [16], this compound gave a concentration at 1 h of 900 ng/mL.

Consider `O=C(Nc1ccc(S(=O)(=O)C(F)(F)F)cc1)C1=CCN(c2nccs2)CC1`, for which the IC50 in [1] came to 0.095 µM. Further, in the data set on Rattus norvegicus [11], the Efficacy was 37%. The concentration at 1 h in [16] came out at 2100 ng/mL.

For the compound `CC(C)(C)c1ccc(NC(=O)C2=CCN(c3ncccc3C#N)CC2)cc1`, the IC50 in [1] worked out at 0.078 µM.

With `CC(C)(C)c1ccc(NC(=O)C2=CCN(c3ccccn3)CC2)cc1`, in data set [1], the IC50 is 0.027 µM.

As to `CC(C)(C)c1ccc(NC(=O)C2=CCN(c3ncccc3F)CC2)cc1`, the IC50 in [1] was found to be 0.019 µM.

As to `CC(C)(C)c1ccc(NC(=O)C2=CCN(c3nccs3)CC2)cc1`, in data set [1], the concentration for half-maximal inhibition (IC50) is 0.014 µM.

`O=C(Nc1ccc(Cl)c(Cl)c1)C1=CCN(c2ncccc2Cl)CC1`: in data set [1], the IC50 came to 0.124 µM.

As to `O=C(Nc1ccc(Cl)cc1C(F)(F)F)C1=CCN(c2ncccc2Cl)CC1`, the IC50 in data set [1] was 2.75 µM.

For `CC(C)(C)c1ccc(NC(=O)C2=CCN(c3ncccn3)CC2)cc1`, the IC50 in data set [1] stood at 0.01 µM.

In the case of `CC(C)(C#N)c1ccc(NC(=O)C2=CCN(c3ncccc3C(F)(F)F)CC2)cc1`, the IC50 in data set [1] stood at 0.041 µM. In addition, the Efficacy in the data set on Rattus norvegicus [11] was 25%.

As to `CC(C)(C)c1ccc(NC(=O)C2CCN(c3ncccc3Cl)CC2)cc1`, the half-maximal inhibitory concentration (IC50) in data set [1] was 0.196 µM.

Regarding `CC(C)(C)c1ccc(NC(=O)C2=CCN(c3ncccc3C(F)(F)F)CC2)cc1`, in [1], the IC50 is 0.006 µM. For the same compound, in the data set on Rattus norvegicus [11], the Activity amounted to 28%.

Turning to `O=C(Nc1cccc2[nH]ncc12)N[C@@H]1CCc2cc(N3CCCCC3)ccc21`, the values for the IC50 in [5] and in data set [1] were 0.03 µM and 0.014 µM, respectively. Further, the Kp in data set [2] turned out to be 0.008. Further, the ED50 with Rattus norvegicus [3] is 12 µmol/kg; with Rattus norvegicus [12], 300 µmol/kg; with Rattus norvegicus [4], above 300 µmol/kg; in the data set filed under Rattus norvegicus [13], 10 µmol/kg; in the data set filed under Rattus norvegicus [15] it was 165 µmol/kg; in the data set listed under Rattus norvegicus [17] it was 280 µmol/kg.

Turning to `O=C(Nc1ccc(S(=O)(=O)C(F)(F)F)cc1)C1=CCN(c2ncccn2)CC1`, the IC50 in data set [1] amounted to 0.044 µM. For the same compound, the Efficacy in the data set on Rattus norvegicus [11] is 53%. Besides, the concentration at 1 h in data set [16] was determined as 380 ng/mL.

Take `O=C(Nc1ccc(C(F)(F)F)cc1)C1=CCN(c2ncccc2C(F)(F)F)CC1`: the IC50 in [1] was 0.008 µM. Moreover, the Efficacy with Rattus norvegicus [11] came out at 35%.

For `O=C(Nc1ccc(S(=O)(=O)C(F)(F)F)cc1)C1=CCN(c2ncccc2Cl)CC1`, in data set [1], the IC50 worked out at 0.041 µM. The Efficacy with Rattus norvegicus [11] turned out to be 63%. In addition, the concentration at 1 h in data set [16] turned out to be 280 ng/mL.

As to `O=C(Nc1ccc(Cl)cc1F)C1=CCN(c2ncccc2Cl)CC1`, in data set [1], the IC50 came to 0.618 µM.

For the compound `O=C(Nc1ccc(C(F)(F)F)nc1)C1=CCN(c2ncccc2C(F)(F)F)CC1`, the IC50 in [1] is 0.042 µM. In addition, in data set [21], the bioavailability is 3%. For the same compound, the Efficacy with Rattus norvegicus [11] is listed as 61%.

With `Cc1cccnc1N1CC=C(C(=O)Nc2ccc(S(=O)(=O)C(F)(F)F)cc2)CC1`, in data set [1], the IC50 is 0.035 µM. For the same compound, the Efficacy with Rattus norvegicus [11] was 53%. In data set [16], this compound yielded a concentration at 1 h of 960 ng/mL.
